Hits are enriched below; roughly 3.5% of the tested compounds scored in any of these assays.
MrgX1 agonist: agonists of human MrgX1 receptor; MrgX1-HEK293 cells, Fluo-4 calcium fluorescence, agonist mode; active compounds read high; B-score at 10 µM; hit rate 0.44% among 310,000; AID 588627;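 active means calcium response B-score plate-corrected fluorescence ratio at least 3 library SD, with starting fluorescence B-score inside 5 SD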
Target sequence (Q96LB2 whole entry, looked up): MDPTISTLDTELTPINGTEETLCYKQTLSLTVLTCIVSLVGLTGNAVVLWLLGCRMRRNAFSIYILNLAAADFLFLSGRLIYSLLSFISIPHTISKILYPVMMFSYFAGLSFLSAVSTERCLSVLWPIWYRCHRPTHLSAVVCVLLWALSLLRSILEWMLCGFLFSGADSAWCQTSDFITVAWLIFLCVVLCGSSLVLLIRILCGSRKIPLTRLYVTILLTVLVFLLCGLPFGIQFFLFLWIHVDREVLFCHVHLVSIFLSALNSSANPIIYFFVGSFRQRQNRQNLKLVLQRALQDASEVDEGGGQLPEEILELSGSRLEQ
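Test system: HEK293 cells stably expressing human MrgX1 receptor; amount: 15,000 cells per well; doses: compound delivered in addition one of three; times: overnight plating before 1 h dye loading; detection: Fluo-4 NW calcium-flux fluorescence, kinetic read; read-out basis: B-scored fluorescence response ratio; controls: positive and negative controls per plate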
MrgX1 allo act: allosterically activates human MrgX1 receptor signaling. Q96LB2. MrgX1-HEK293, Fluo-4 calcium flux, FDSS; active compounds read high. B-score at 10 µM. hit rate 0.63% among 310,000. AID 588675;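 active means plate-corrected calcium response at least 3 library SD above typical, normal starting fluorescence, not activating the receptor alone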;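 further: compound read alongside a low EC10 to EC30 dose of BAM8-22 agonist; peak minus trough fluorescence over baseline measured at the second addition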
MrgX1 antag: antagonists of human MrgX1 receptor. B-score at 10 µM. AID 588676. hit rate 1.3% among 310,000. MRGX1-HEK293 calcium flux, Fluo-4, BAM8-22 antagonism; active compounds read low;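 active means calcium-response B-score plate-corrected more than 3 library SD below zero, starting fluorescence within 5 deviations, no agonist response on first addition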;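 further: peak minus trough fluorescence over baseline after final BAM8-22 challenge near maximal dose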
RGS4 inh: human RGS4 inhibition | HEK293 M3R/RGS4 inducible, Fluo-4 calcium flux; active compounds read high; triggered by carbachol at its EC20 | B-score at 10 µM | hit rate 0.45% among 310,000 | P49798;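 active means B-score, a plate-corrected calcium signal, over three deviations above library mean, with baseline fluorescence within five deviations of library mean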;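 further: RGS4 expression induced by doxycycline in cells with stable M3 receptor; B-score is computed from the integrated fluorescence ratio over baseline after carbachol; higher B-score means a larger calcium signal and so more RGS4 inhibition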
RGS4 act: RGS4 potentiation or activation; HEK293 M3R/inducible RGS4, carbachol calcium flux Fluo4; active compounds read low; B-score at 10 µM; hit rate 0.92% among 310,000;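 active means B-score of the integrated calcium signal more than 4 SD below the library mean, with starting fluorescence not abnormally high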;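 further: negative B-score means reduced calcium response which marks RGS4 activation or potentiation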
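Reagent: ECmax carbachol challenge; Test system: M3R-expressing HEK293 line, RGS4 induced by doxycycline; Schedule: overnight RGS4 induction, 30 min dye load 37 °C, 20 min compound RT; Detection: calcium dye Fluo4 fluorescence; Read-out: Agonist-evoked peak-minus-minimum fluorescence over baseline, integrated ratio, B score.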
* hit, by the source's call; i = inactive.

SMILES	MrgX1 agonist	MrgX1 allo act	MrgX1 antag	RGS4 inh	RGS4 act
CN(Cc1ccccc1C#N)S(=O)(=O)c1cccs1	i	i	i	i	i
Cc1ccc(-n2cc(-c3ccccc3)c3c(N4CCN(C)CC4)ncnc32)cc1	i	i	i	i	i
CCOC(=O)C1CCN(C(=O)c2ccccc2CCc2ccccc2)CC1	i	i	i	i	i
O=C(CCN1C(=O)c2ccccc2S1(=O)=O)N1CCN(c2ccccc2)CC1	i	i	i	i	i
CCCNC(=O)Cn1c(=O)/c(=C\c2ccc(-c3ccc([N+](=O)[O-])cc3)o2)s/c1=C\C(=O)C(C)(C)C	i	i	-9.5*	i	i
CN(C)c1ccc(N=C/C=C2\N(C)c3ccccc3C2(C)C)cc1	i	7.2*	i	i	i
CCN(CC)Cc1ccccc1Sc1ccccc1	i	i	i	i	-9.2*
CCOc1ccc(NC(=O)C2C3CCC4C(CCC32)C4(Cl)Cl)cc1 (centres undefined)	i	i	i	i	i
OCCNc1c2ccccc2nc2c(F)c(F)c(F)c(F)c12	i	i	-8*	i	i
CC(=O)Oc1c(C)cc(Cl)cc1C(=O)Nc1ccc([N+](=O)[O-])cc1Cl	i	i	-5*	i	i
COCCCNC(=O)CC1Oc2ccccc2NC1=O (centres undefined)	i	i	i	i	i
Cc1c(Br)c([N+](=O)[O-])nn1C(C)C(=O)NCc1cccs1 (centres undefined)	i	i	i	i	i
CCn1c(SCC(=O)Nc2nc(C)c(C)s2)nc2cccnc21	i	i	i	i	i
O=C(NCc1ccccc1F)C1CCCN(C(=O)NC2CCCCC2)C1 (centres undefined)	i	i	i	i	i
COc1ccc(/C=C2\SC(=S)N(CC(=O)Nc3nnc(C)s3)C2=O)cc1	i	i	i	i	i
COc1cc(OC)cc(C(=O)NNC(=O)NC2CCCCC2)c1	i	i	-7*	i	i
COc1cc(SC)ccc1C(=O)NNC(=O)c1cc(C)oc1C	i	i	-4.8*	i	i
O=C(O)c1cc(-c2ccc3c(c2)OCCO3)n[nH]1	i	i	i	i	i
CCOc1cc(/C=C2/C(=O)ON=C2C)ccc1O	33*	i	i	i	i
Cc1ccc2c(c1)S/C(=C/c1ccc[n+](C)c1)N2CCO	i	i	i	i	-7*
O=C(CCNc1cccc(F)c1)c1cccc([N+](=O)[O-])c1	i	9.1*	i	i	i
CCOC(=O)Oc1ccc2oc(C)c(C(=O)OCCOC)c2c1	i	i	i	i	i
CCOC(=O)C1CCN(c2c(NCCN(CC)c3ccccc3)c(=O)c2=O)CC1	i	10*	i	i	i
COc1ccccc1N(CC(O)COc1c(C)cc(C)cc1C)S(=O)(=O)c1ccccc1 (centres undefined)	i	7.9*	i	i	i
NC(=O)c1ccc(/C=N/O)[n+](Cc2ccccc2)c1	i	i	i	i	i
SMILES	MrgX1 agonist	MrgX1 allo act	MrgX1 antag	RGS4 inh	RGS4 act
CC1(C)CC(=O)C(C2C3=C(CC(C)(C)CC3=O)Oc3ccc4ccccc4c32)C(=O)C1 (centres undefined)	40*	i	i	i	i
C=C(C)C(=O)N1CC2(CC(c3cccc(NC(=O)/C(C)=C\C)c3)=NO2)C[C@H]1C(N)=O (some centres undefined)	i	i	-4.8*	i	i
COc1ccc(/C=C2\C(=O)ON=C2c2ccccc2)cc1	i	i	i	i	i
CCOC(=O)C1CCN(S(=O)(=O)c2ccc3c(c2)CC(=O)N3C)CC1	39*	i	i	i	i
N#CC1=C(N)N2C(=C(C#N)C1c1ccccc1)Sc1ccccc12 (centres undefined)	i	i	i	i	i
O=C1OCC2=C1C(c1ccc(F)cc1)CC(=O)N2c1ccccc1 (centres undefined)	i	i	i	i	-7.7*

Source: PubChem BioAssay
